# Source: PubChem
# INS promoter act = TRM-6 insulin promoter activation. 0.81% of 130,000 active. activation, % at 2 µM. TRM-6 cells (human fetal islet line), insulin promoter eGFP reporter, imaging; plate-scaled: unstimulated 0, stimulated control 100;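 active = activation at 2 µM above a set limit, confirmed on inspection of the cell images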;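 note: share of cells whose green reporter signal exceeds an intensity cutoff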
#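 Test system: TRM-6 insulin promoter–eGFP reporter cells / Quantity: 1,000 cells per well / Reagent: tamoxifen inducer, 0.75 µM, in seeding medium / Compound dosing: 2 µM final, single concentration / Schedule: overnight tamoxifen, then two-day compound incubation at 37 °C / Measured by: automated fluorescence imaging of paraformaldehyde-fixed, Hoechst-counterstained cells, green channel / Read-out: percent activation from GFP-positive cell fraction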
# An asterisk follows results filed as active; [ ] = another dose, or the depositor's remark. Shown is part of a subset that was picked to be rich in hits.
SMILES,INS promoter act
CCC(=O)N1CCc2cc(S(=O)(=O)NC(Cc3ccccc3)C(=O)NC3CCCCC3)ccc21 (stereo unspecified),316.7*
CCN(CC)C(=O)CSc1nnc(-c2ccco2)o1,500.0*
CSc1nc(N)c2c3c(sc2n1)COC(C(C)C)C3 (stereo unspecified),6.7
O=C(CSc1nc2ccccc2o1)Nc1ccc(N2CCOCC2)cc1,0.0
Cc1c(NC(=O)C(C)OC(=O)[C@@H](NC(=O)c2ccccc2)C(C)C)c(=O)n(-c2ccccc2)n1C (stereo partly specified),4.7
CN(C)CCCOC(=O)c1ccccc1,326.7
COc1ccc(N(C(C)=O)S(=O)(=O)c2cccs2)cc1,506.3*
COc1cc2c3nnc(-c4ccc(F)cc4)c-3cn(Cc3ccccc3F)c2cc1OC,800.0*
C=CCn1c(C)cc(C(=O)COC(=O)CNC(=O)c2ccccc2)c1C,-66.7
CCOc1cc(N2CCOCC2)c(OCC)cc1NC(=O)c1ccc(NC(C)=O)cc1,-7.3
CC(C)CNC(=O)c1cccc(NC(=O)C2CCCO2)c1 (stereo unspecified),437.9*
O=C(O)CCC(=O)NNC(=O)CCC(=O)NCc1ccccc1,0.0
OCCCc1n[nH]c(=S)n1-c1ccccc1,-6.7
CCOC(=O)NC1(C(F)(F)F)NC(=O)N(c2ccc(F)cc2)C1=O (stereo unspecified),6.7
CC(C)(C)c1ccc(C(=O)N2CCCCCC2=O)cc1,584.6*
COc1ccc(S(=O)(=O)NNC(=O)C2Cc3c(ccc4ccccc34)O2)cc1 (stereo unspecified),0.0
S=C(Nc1ccc(Cl)c(Cl)c1)NC1CCCCC1,9.1
Cn1cnnc1SCC(=O)N(Cc1ccc2c(c1)OCO2)C1(C(=O)NC2CCCCC2)CCCC1,7.1
O=C1CCSc2ccc(Cl)cc2N1Cc1ccc(Cl)cc1,3.7
CCOC(=O)c1sc2nc(C)[nH]c(=S)c2c1C,-78.6
Cn1c(O)c(N=NC(=O)c2cccc(S(=O)(=O)N3CCCCC3)c2)c2ccccc21,-3.2
COc1ccc(S(=O)(=O)NCCc2ccc(F)cc2)cc1,-90.9
N#C/C(=C/c1cccs1)c1nc2ccccc2[nH]1,-75.0
O=C(Nc1ccc(Cl)cc1)OCCn1nnnc1C(c1ccccc1)N1CCOCC1 (stereo unspecified),88.6*
CC(=O)N(c1ccc2oc(=O)sc2c1)S(=O)(=O)c1cccs1,0.0
SMILES,INS promoter act
COc1ccc(NC(=O)C2CCCN2C(=O)Nc2ccccc2)cc1OC (stereo unspecified),-6.9
O=Cc1ccc(-c2cc(Cl)ccc2Cl)[nH]1,147.1
COc1ccc(OCCN2C(=O)c3ccccc3C2=O)cc1,107.7
O=C(CSc1nnc(-c2ccco2)n1CC1CCCO1)NC1CCCC1 (stereo unspecified),-6.9
COc1ccc(NS(=O)(=O)c2ccc(OCC(=O)N3CCOCC3)cc2)cc1,0.0
Cn1cnnc1SCC(=O)Nc1ccc2nc(SCc3ccccc3F)sc2c1,3.3
Nc1nnc(Cc2ccc(Cl)cc2Cl)s1,97.1*
Cc1cccc(NC(=O)C2CCCN(C(=O)Nc3ccccc3)C2)c1C (stereo unspecified),5.4
O=C(Nc1ccccn1)[C@@H]1CCC(=O)N1C(=O)OCc1ccccc1,-4.3
CCOC(=O)CS(=O)(=O)c1ccccc1,0.0
O=C(Cn1cc(C(=O)C(F)(F)F)c2ccccc21)NCc1ccco1,5.6
Cc1[nH]c2ccc(F)cc2c1CCN(Cc1ccncc1)C(=S)Nc1ccccc1,145.5
Cn1c(SCC(=O)N(C2CCCCC2)C2CCCCC2)nnc1-c1cccs1,-2.7
CCOC(=O)c1c(C)[nH]c(C(=O)COC(=O)C(C)N2C(=O)C3CCCCC3C2=O)c1C (stereo unspecified),-2.3
Cc1cc(C)c2nc(SCC(=O)Nc3ccccc3N3CCOCC3)c(C#N)cc2c1,328.6
CC(C)C[C@@H]1NC(=O)[C@H](Cc2ccc(O)cc2)NC(=O)c2cc([N+](=O)[O-])cc(I)c2NCCC[C@@H](C(N)=O)NC1=O,4.5
COc1ccc(/C=N/NS(=O)(=O)c2ccccc2)cc1OS(=O)(=O)c1ccc(C)cc1,-6.7
O=C(Nc1c2c(nc3ccccc13)CCCC2)c1ccccc1F,-64.3
CCN1c2ccccc2NC2C1C(C(C)=O)C(=O)N2c1ccc(Cl)cc1 (stereo unspecified),133.3*
COc1cccc(C(=O)Nc2cccc(C(=O)NCC(C)C)c2)c1,1.3
CCN(C(=O)c1cc(Cl)ccc1OC)c1ccccc1C,542.9*
Cc1ccccc1CSCC(Nc1ccc(C(=O)O)cc1[N+](=O)[O-])C(=O)O (stereo unspecified),0.0
CCOC(=O)c1c(C)[nH]c(C)c1C(=O)COC(=O)c1ccc(OC)c(OC)c1,8.3
Cc1ccc(/C=C(\C#N)c2nc3ccccc3[nH]2)s1,-96.2
O=C(CN1CCc2ccccc2C1)Nc1ccc(F)cc1F,-5.9
SMILES,INS promoter act
O=C(NNc1cccc(Cl)n1)c1ccc(Cl)cc1Cl,8.8
O=[N+]([O-])c1ccc(Cl)c(/C=N/NC(=S)Nc2ccccc2)c1,4.5
CCN(c1ccc(N=Cc2c(O)n(Cc3ccc(OC)cc3)c(=O)c3ccccc23)cc1)C(C)C,471.4*
O=C(NCCSc1ccccn1)c1ccc(Cl)cc1Cl,-8.3
C=CCC1S/C(=N/N=C/c2cccs2)NC1=O (stereo unspecified),-6.7
COc1cccc(NC(=O)CSc2nnc(-c3ccoc3C)n2CC2CCCO2)c1 (stereo unspecified),5.6
COc1cc(N2CCCC2)c(OC)cc1/C=C(/C#N)c1ccc(Br)cc1,86.7*
COc1ccc(/C=C/c2ccncc2)cc1,-7.7
Cc1oc2ccc(NS(=O)(=O)c3ccccc3)cc2c1C(=O)Nc1ccccc1,-3.3
CC(C)n1nnnc1SCC(=O)NCCc1ccccc1,75.0*
CCNc1ccc(Br)cc(C(=O)/C=C/c2ccccc2Cl)c1=O,800.0*
Cc1cccc(C(=O)Nc2onc(C)c2C#N)c1,0.0
COc1ccc(/C=C2\CC/C(=C\c3ccc(OC)cc3OC)C2=O)c(OC)c1,526.7*
Cc1ccc(-c2nnc(C)c(N3CCOCC3)n2)cc1,-5.9
O=C(CNCC1CCCCC1)Nc1ccc(OC(F)(F)F)cc1,-8.3
O=C(CCCn1c(=S)[nH]c2ccc(Br)cc2c1=O)N1CCN(c2ccccn2)CC1,-8.3
CC(=O)c1ccc(N2CCN(C(=S)Nc3cccc(F)c3)CC2)cc1,138.5*
O=C(c1cccc(NS(=O)(=O)c2cccc([N+](=O)[O-])c2)c1)N1CCOCC1,0.0
CN(C)c1ccc(/C=C/C(O)=C2/C(=O)N(C)C3(C)CC2c2ccccc2O3)cc1 (stereo unspecified),64.0
Cc1cc2cc3c(cc2nc1SCC(=O)Nc1ccccc1)CCC3,7.3
Cc1cccc(-c2nsc(SCC(=O)NCC3CCCO3)n2)c1 (stereo unspecified),9.1
COc1ccc(C2Nc3ccccc3C(=O)N2Cc2ccco2)cc1COc1ccc(NC(C)=O)cc1 (stereo unspecified),9.1
Cc1ccc(C(=O)CSc2nc(C)cc(SCc3nnc(-c4ccccc4)o3)n2)cc1,0.0
Cc1ccc(-c2cccc(NC(=O)C3C(C(=O)O)[C@@H]4C=C[C@H]3C4)c2)o1 (stereo partly specified),154.5*
CN(CC(=O)NCCc1ccccc1)S(=O)(=O)c1cccc2nsnc12,5.6
O=C(Nc1ccc([N+](=O)[O-])cc1)Nc1nc(-c2ccc(Cl)s2)cs1,-77.8
Cc1cc(N2C(=O)CC(C(C)c3ccccc3)C2=O)no1 (stereo unspecified),3.4
O=C(NCc1ccccc1)c1ccc(S(=O)(=O)C(F)F)cc1,-3.3
O=C(Nn1c(Cc2cccs2)nc2ccccc2c1=O)c1cccs1,3.1
